Assay results from ChEMBL document CHEMBL5331142, “Novel 1,4-Dihydropyridines as Specific Binders and Activators of SIRT3 Impair Cell Viability and Clonogenicity and Downregulate Hypoxia-Induced Targets in Cancer Cells” (J Med Chem, 2023).
Active and inactive are the calls of the source. No cut-off for these calls is given here.

Tests used:
MDA-MB-231 [1] = assay: Inhibition of cell migration in human MDA-MB-231 cells at 50 uM incubated for 48 hrs by scratch assay; format: functional
How it was run: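 Confluent MDA-MB-231 monolayer shifted to serum-depleted medium and scratched with a pipette tip. Treated with 50 μM compound for 48 h, DMSO as control. Migration imaged by phase contrast at two time points and quantified. Mean ± SEM of three independent experiments.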

[2] = molecular target: T1, NAD-dependent protein deacetylase sirtuin-3, mitochondrial (Homo sapiens) (UniProt Q9NTG7); assay: Activation of human SIRT3 overexpressing in human MDA-MB-231 cells assessed as increase in acK122-MnSOD deacetylation level at 50 uM incubated for 4 hrs by Western blot analysis assay; format: cell-based; conditions: filed as activator
T1 sequence (whole entry): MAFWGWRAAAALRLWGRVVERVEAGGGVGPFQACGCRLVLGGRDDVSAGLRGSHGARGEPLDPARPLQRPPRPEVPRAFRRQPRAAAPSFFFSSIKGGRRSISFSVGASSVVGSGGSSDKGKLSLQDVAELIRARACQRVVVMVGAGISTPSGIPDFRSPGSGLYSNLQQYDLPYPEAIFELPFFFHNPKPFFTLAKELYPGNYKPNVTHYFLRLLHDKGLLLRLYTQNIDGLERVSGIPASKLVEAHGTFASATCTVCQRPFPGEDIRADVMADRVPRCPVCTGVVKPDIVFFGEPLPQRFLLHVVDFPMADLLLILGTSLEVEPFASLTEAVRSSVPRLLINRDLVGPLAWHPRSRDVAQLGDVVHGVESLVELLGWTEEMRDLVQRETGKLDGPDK
How it was run: (§1)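 CAL-62 or MDA-MB-231 cells treated 4 h at 50 μM. Lysed in Tris/NaCl/EDTA/Triton buffer with protease and phosphatase inhibitors. 15 or 50 μg protein resolved by SDS-PAGE, immunoblotted for acK68- or acK122-MnSOD and total MnSOD, ECL detection. Densitometric acetyl/total ratio. SIRT3 inhibitor 3-TYP (1 μM) used as control.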

CAL-62 [3] = assay: Downregulation of CA-IX expression in human CAL-62 cells at 50 uM incubated for 48 hrs under hypoxia condition by Western blot analysis; format: functional, cell-based
How it was run: (§2)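 CAL-62 or MDA-MB-231 cells made hypoxic with 200 μM CoCl2 for 24 h, then treated with 50 μM compound for 48 h with CoCl2 retained. Lysates (15 or 50 μg protein) immunoblotted for HIF-1α, EPAS-1 or CA-IX with ACTB, ECL detection. 3-TYP (1 μM) as control.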

MDA-MB-231 [4] = assay: Downregulation of ZEB1 gene expression in human MDA-MB-231 cells at 50 uM incubated for 48 hrs by qRT-PCR analysis; format: functional, cell-based
How it was run: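 MDA-MB-231 cells treated with 50 μM compound for 48 h under normoxia, DMSO vehicle control. qRT-PCR quantified by the 2(−ΔCt) method as fold of control, mean ± SEM. Three independent experiments.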

[5] = molecular target: T1, NAD-dependent protein deacetylase sirtuin-3, mitochondrial (Homo sapiens); assay: Activation of human SIRT3 overexpressing in human CAL-62 cells assessed as increase in acK122-MnSOD deacetylation level at 50 uM incubated for 4 hrs by Western blot analysis assay; format: cell-based; conditions: filed as activator; how it was run: as §1
[6] = molecular target: T2, NAD-dependent protein deacetylase sirtuin-3, mitochondrial (Homo sapiens, UniProt Q9NTG7); assay: Binding affinity to N-terminal his-tagged human SIRT3 (114 to 380 residues) assessed as dissociation constant by SPR analysis
T2 sequence (Q9NTG7 whole entry): T1 sequence (whole entry)
How it was run: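 SPR with SIRT3 amine-coupled to the chip (sodium acetate pH 4.0; 1500–4000 RU). Analytes diluted to 200 μM in HBSP (20 mM Hepes, 150 mM NaCl, 0.005% P20; 2% DMSO), injected at 5, 10, 20, 40, 80 μM at 30 μL/min. Dissociation after 180 s. Reference chip lacked ligand. Apparent KD by Scatchard analysis. Run twice.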

MDA-MB-231 [7] = assay: Downregulation of CA-IX expression in human MDA-MB-231 cells at 50 uM incubated for 48 hrs under hypoxia condition by Western blot analysis; format: functional, cell-based; how it was run: as §2
[8] = molecular target: T1, NAD-dependent protein deacetylase sirtuin-3, mitochondrial (Homo sapiens); assay: Activation of human SIRT3 overexpressing in human MDA-MB-231 cells assessed as increase in acK122-MnSOD deacetylation level at 10 uM incubated for 4 hrs by Western blot analysis assay; format: cell-based; conditions: filed as activator
How it was run: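 MDA-MB-231 cells treated 4 h at 10 μM, lysed, and immunoblotted for acK122-MnSOD and total MnSOD. Densitometric ratio.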

[9] = molecular target: T1, NAD-dependent protein deacetylase sirtuin-3, mitochondrial (Homo sapiens); assay: Activation of human SIRT3 overexpressing in human CAL-62 cells assessed as increase in acK68-MnSOD deacetylation level at 50 uM incubated for 4 hrs by Western blot analysis assay; format: cell-based; conditions: filed as activator; how it was run: as §1
CAL-62 [10] = assay: Inhibition of clonogenicity in human CAL-62 cells incubated for 48 hrs under hypoxia condition by crystal violet staining based assay; format: functional, cell-based; conditions: CAL-62, 48 h
How it was run: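 Dose range 1–50 μM for 48 h under CoCl2 (200 μM) hypoxia. 500 surviving cells replated and grown about 7 days (CAL-62) or 10 days (MDA-MB-231). Crystal violet colony counts used to derive IC50/EC50. Three independent experiments.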

HaCaT [11] = assay: Cytotoxicity against human HaCaT cells assessed as reduction in cell viability at 10 to 25 uM incubated for 48 hrs by trypan blue exclusion assay; format: toxicity, cell-based; conditions: dose 10-25 µM
How it was run: (§3)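 HaCaT keratinocytes in DMEM with 10% FBS, treated at 5, 10 and 25 μM for 24 and 48 h. Viability and death scored by trypan blue hemocytometer counting. Three independent experiments.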

CAL-62 [12] = assay: Inhibition of clonogenicity in human CAL-62 cells at 50 uM incubated for 24 to 48 hrs under hypoxia condition by crystal violet staining based assay; format: functional; conditions: time 24-48 hrs
How it was run: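 CAL-62 cells at 80–90% confluence treated with 50 μM compound for 24 or 48 h, in normoxia or with 200 μM CoCl2 (hypoxia). 500 cells replated per 100 mm dish and grown about 7 days. Colonies fixed in 4% formaldehyde, stained with 0.5% crystal violet, and counted.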

HaCaT [13] = assay: Cytotoxicity against human HaCaT cells assessed as reduction in cell viability at 5 to 25 uM incubated for 24 to 48 hrs by trypan blue exclusion assay; format: toxicity, cell-based; conditions: dose lower 5 µM, time lower 24 hrs, dose upper 25 µM, time upper 48 hrs; how it was run: as §3

SMILES: CCOC(=O)C1=CN(C(=O)c2cc(OC)cc(OC)c2)C=C(C(=O)OCC)C1c1ccccc1
- inhibition at 50 µM (MDA-MB-231 [1]): > 75%
- Activity [2]: Active
- Activity (CAL-62 [3]): Active
- Activity (MDA-MB-231 [4]): Active
- Activity [5]: Active
- Kd [6]: 79 µM
- Activity (MDA-MB-231 [7]): Active
- Activity [8]: Active
- Activity [9]: Active
- IC50 (CAL-62 [10]): 5.43 µM
- Activity (HaCaT [11]): Non-Toxic
- inhibition at 50 µM (CAL-62 [12]): 68%

SMILES: CCOC(=O)C1=CN(C(=O)c2ccc(OC)c(OC)c2)C=C(C(=O)OCC)C1c1ccccc1
- Activity (HaCaT [13]): Non-Toxic
